In ChEMBL document CHEMBL1149195, “N,N-dialkyl-2-phenylindol-3-ylglyoxylamides. A new class of potent and selective ligands at the peripheral benzodiazepine receptor” (J Med Chem, 2004):
pKi: −log10 of the molar value.

Tests used:
[1] = molecular target: T1, Cholesterol side-chain cleavage enzyme, mitochondrial (Rattus norvegicus, UniProt P14137); assay: Stimulation of pregnenolone formation from rat C6 glioma cells; type: functional, cell-based; set-up: concentration or dose not given beside the values
T1 sequence (P14137 whole entry): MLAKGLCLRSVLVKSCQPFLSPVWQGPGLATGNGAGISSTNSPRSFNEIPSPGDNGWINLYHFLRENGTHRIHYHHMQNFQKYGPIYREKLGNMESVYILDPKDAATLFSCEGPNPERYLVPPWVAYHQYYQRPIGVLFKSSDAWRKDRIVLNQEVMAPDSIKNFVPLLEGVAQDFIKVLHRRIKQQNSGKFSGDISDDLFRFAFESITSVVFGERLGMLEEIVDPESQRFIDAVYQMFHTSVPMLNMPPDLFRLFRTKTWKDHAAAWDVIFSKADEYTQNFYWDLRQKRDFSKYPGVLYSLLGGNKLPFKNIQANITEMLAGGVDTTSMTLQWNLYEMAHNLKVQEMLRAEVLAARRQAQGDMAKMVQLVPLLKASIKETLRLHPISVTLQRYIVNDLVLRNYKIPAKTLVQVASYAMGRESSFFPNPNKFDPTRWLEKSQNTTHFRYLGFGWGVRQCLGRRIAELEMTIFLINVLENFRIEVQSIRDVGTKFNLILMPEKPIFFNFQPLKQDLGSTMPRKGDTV
How it was run: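 Rat C6 glioma cells exposed to compound for 2 h at 37 °C; pregnenolone measured by radioimmunoassay and expressed as % increase over control; mean ± SEM of at least three determinations.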

[2] = molecular target: GABA-A receptor; anion channel (Rattus norvegicus) (UniProt O09028+P15431+P18506+P18508+P19969+P20236+P23574+P23576+P28471+P28473+P30191+P62813+P63079+P63138+Q91ZM7+Q9ES14); assay: Percent inhibition of rat benzodiazepine receptor assayed using [3H]-flumazenil radioligand at 10 um concentration; type: protein-complex assay
How it was run: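 Displacement of [3H]flumazenil specific binding in rat brain membranes by test compound at fixed 10 µM; percent inhibition as mean ± SEM of five determinations.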

Translocator protein = Translocator protein (Rattus norvegicus, UniProt P16257); assay: Binding affinity to peripheral benzodiazepine receptors using [3H]-PK11195 radioligand in rat kidney mitochondrial membrane; type: cell membranes
Translocator protein, sequence (P16257 whole entry, looked up): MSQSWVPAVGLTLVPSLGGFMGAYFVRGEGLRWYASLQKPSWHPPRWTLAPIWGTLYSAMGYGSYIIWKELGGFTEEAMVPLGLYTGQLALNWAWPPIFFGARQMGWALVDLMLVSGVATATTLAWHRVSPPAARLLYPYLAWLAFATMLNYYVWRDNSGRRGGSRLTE

Q: Which Activity [1] does the source give for `CCCN(CCC)C(=O)C(=O)c1c(-c2ccccc2)[nH]c2ccccc12` here?
A: The Activity was 8%.

Q: And the inhibition [2]?
A: The inhibition was 16%.

Q: Which results are given for `CCCCCCN(CCCCCC)C(=O)C(=O)c1c(-c2ccccc2)[nH]c2ccccc12`?
A: Activity [1]: 30%; inhibition [2]: 10%

Q: `CCCN(CCC)C(=O)C(=O)c1c(-c2ccccc2)[nH]c2ccc(Cl)cc12` was tested. Which Activity [1] did it give?
A: Its Activity is 10%.

Q: And the pKi (Translocator protein)?
A: The pKi was 8.55.

Q: What about the inhibition [2] of the same compound?
A: Its inhibition is 10%.

Q: For `CCCN(CCC)C(=O)C(=O)c1c(-c2ccc(C)cc2)[nH]c2ccccc12`, which Activity [1] is on record?
A: The Activity was 148%.

Q: What about the inhibition [2] of the same compound?
A: The inhibition was 7%.

Q: Which results are given for `CC(C)N(C(=O)C(=O)c1c(-c2ccccc2)[nH]c2ccccc12)C(C)C`?
A: pKi (Translocator protein): 6.99; inhibition [2]: 4%

Q: `CCCN(CCC)C(=O)Cc1c(-c2ccc(Cl)cc2)nc2ccc(Cl)cn12` [ALPIDEM] was tested. Which pKi (Translocator protein) did it give?
A: The pKi was 8.15.

Q: And the inhibition [2]?
A: Its inhibition is 28%.

Q: Which results are given for `CCCCNC(=O)C(=O)c1c(-c2ccccc2)[nH]c2ccccc12`?
A: pKi (Translocator protein): 5.93; inhibition [2]: 12%

Q: For `CCCCN(CCCC)C(=O)C(=O)c1c(-c2ccc(C)cc2)[nH]c2ccccc12`, which Activity [1] is on record?
A: Its Activity is 58%.

Q: And the pKi (Translocator protein)?
A: Its pKi is 8.42.

Q: What about the inhibition [2] of the same compound?
A: The inhibition was 11%.

Q: What does the source list for `CCCCCCN(CCCCCC)C(=O)C(=O)c1c(-c2ccccc2)[nH]c2ccc(Cl)cc12`?
A: Activity [1]: 31%; pKi (Translocator protein): 7.23; inhibition [2]: 3%

Q: `O=C(C(=O)N1CCCCC1)c1c(-c2ccccc2)[nH]c2ccccc12` was tested. Which pKi (Translocator protein) did it give?
A: The pKi was 6.18.

Q: What about the inhibition [2] of the same compound?
A: Its inhibition is 3%.

Q: With `CCN(CC)C(=O)C(=O)c1c(-c2ccccc2)[nH]c2ccccc12` as the compound, how does the pKi (Translocator protein) read?
A: Its pKi is 7.37.

Q: And the inhibition [2]?
A: Its inhibition is 6%.

Q: Which Activity [1] does the source give for `CCCCN(CCCC)C(=O)C(=O)c1c(-c2ccc(F)cc2)[nH]c2ccccc12` here?
A: The Activity was 26%.

Q: What about the inhibition [2] of the same compound?
A: The inhibition was 0%.

Q: For `CCCCCN(CCCCC)C(=O)C(=O)c1c(-c2ccccc2)[nH]c2ccccc12`, which Activity [1] is on record?
A: Its Activity is 35%.

Q: And the pKi (Translocator protein)?
A: The pKi was 7.80.

Q: What about the inhibition [2] of the same compound?
A: Its inhibition is 3%.

Q: Which results are given for `CCCCN(CCCC)C(=O)C(=O)c1c(-c2ccc(Cl)cc2)[nH]c2ccc(Cl)cc12`?
A: Activity [1]: 147%; pKi (Translocator protein): 8.72; inhibition [2]: 0%

Q: Which Activity [1] does the source give for `CCCN(CCC)C(=O)C(=O)c1c(-c2ccc(F)cc2)[nH]c2ccccc12` here?
A: The Activity was 20%.

Q: What about the pKi (Translocator protein) of the same compound?
A: The pKi was 8.37.

Q: And the inhibition [2]?
A: Its inhibition is 4%.

Q: With `O=C(C(=O)N1CCCC1)c1c(-c2ccccc2)[nH]c2ccccc12` as the compound, how does the pKi (Translocator protein) read?
A: The pKi was 5.62.

Q: What about the inhibition [2] of the same compound?
A: The inhibition was 4%.

Q: For `CCCN(CCC)C(=O)C(=O)c1c(-c2ccc(Cl)cc2)[nH]c2ccccc12`, which Activity [1] is on record?
A: Its Activity is 40%.

Q: And the pKi (Translocator protein)?
A: The pKi was 8.33.

Q: What about the inhibition [2] of the same compound?
A: Its inhibition is 14%.

Q: With `CCCNC(=O)C(=O)c1c(-c2ccccc2)[nH]c2ccccc12` as the compound, how does the pKi (Translocator protein) read?
A: Its pKi is 6.09.

Q: With `CCCCCCN(CCCCCC)C(=O)C(=O)c1c(-c2ccc(Cl)cc2)[nH]c2ccccc12` as the compound, how does the Activity [1] read?
A: The Activity was 109%.

Q: What about the pKi (Translocator protein) of the same compound?
A: Its pKi is 9.26.

Q: What about the inhibition [2] of the same compound?
A: Its inhibition is 4%.

Q: For `CCCCN(CCCC)C(=O)C(=O)c1c(-c2ccc(Cl)cc2)[nH]c2ccccc12`, which Activity [1] is on record?
A: Its Activity is 55%.

Q: What about the pKi (Translocator protein) of the same compound?
A: Its pKi is 9.00.

Q: What about the inhibition [2] of the same compound?
A: Its inhibition is 0%.

Q: For `CCCCCCN(CCCCCC)C(=O)C(=O)c1c(-c2ccc(C)cc2)[nH]c2ccccc12`, which Activity [1] is on record?
A: Its Activity is 77%.

Q: What about the pKi (Translocator protein) of the same compound?
A: Its pKi is 8.80.

Q: What about the inhibition [2] of the same compound?
A: Its inhibition is 6%.

Q: What does the source list for `O=C(C(=O)N1CCCCCC1)c1c(-c2ccccc2)[nH]c2ccccc12`?
A: pKi (Translocator protein): 7.48; inhibition [2]: 5%

Q: With `CCC(C)N(C(=O)C(=O)c1c(-c2ccccc2)[nH]c2ccccc12)C(C)CC` (stereo unspecified) as the compound, how does the Activity [1] read?
A: The Activity was 10%.

Q: What about the pKi (Translocator protein) of the same compound?
A: The pKi was 7.77.

Q: And the inhibition [2]?
A: Its inhibition is 5%.

Q: Which Activity [1] does the source give for `CCCN(CCC)C(=O)C(=O)c1c(-c2ccc(Cl)cc2)[nH]c2ccc(Cl)cc12` here?
A: Its Activity is 49%.

Q: And the pKi (Translocator protein)?
A: Its pKi is 9.21.

Q: What about the inhibition [2] of the same compound?
A: Its inhibition is 5%.

Q: Which Activity [1] does the source give for `CCCCCCN(CCCCCC)C(=O)C(=O)c1c(-c2ccc(F)cc2)[nH]c2ccccc12` here?
A: The Activity was 62%.

Q: What about the pKi (Translocator protein) of the same compound?
A: Its pKi is 9.43.

Q: And the inhibition [2]?
A: Its inhibition is 0%.

Q: `CCCCN(CCCC)C(=O)C(=O)c1c(-c2ccccc2)[nH]c2ccccc12` was tested. Which Activity [1] did it give?
A: Its Activity is 23%.

Q: And the pKi (Translocator protein)?
A: The pKi was 8.12.

Q: And the inhibition [2]?
A: Its inhibition is 3%.

Q: Which Activity [1] does the source give for `CCCCN(CCCC)C(=O)C(=O)c1c(-c2ccccc2)[nH]c2ccc(Cl)cc12` here?
A: The Activity was 5%.

Q: What about the pKi (Translocator protein) of the same compound?
A: Its pKi is 8.31.

Q: And the inhibition [2]?
A: The inhibition was 13%.

Q: Which results are given for `CCCCCCN(CCCCCC)C(=O)C(=O)c1c(-c2ccc(Cl)cc2)[nH]c2ccc(Cl)cc12`?
A: Activity [1]: 166%; pKi (Translocator protein): 8.24; inhibition [2]: 3%
